Assay results from ChEMBL document CHEMBL4402518, “Identification of Novel Medulloblastoma Cell-Targeting Peptides for Use in Selective Chemotherapy Drug Delivery” (J Med Chem, 2020).
Blank lines part the entries; values can stand above or below the compound they belong to. Activity calls are given as the source filed them. The rule behind the calls is not given here. Peptide text beside a SMILES is read from it. * marks the point of attachment. Glutaryl(5-(14-O-Dox)) = COc1cccc2c1C(=O)c1c(O)c3c(c(O)c1C2=O)C[C@@](O)(C(=O)COC(=O)CCCC(=O)*)C[C@@H]3O[C@H]1C[C@H](N)[C@H](O)[C@H](C)O1

How the values were obtained:
[1] = system: MRC5; experiment: Cytotoxicity against human MRC5 cells assessed as reduction in cell viability incubated for 72 hrs by AlamarBlue cell viability assay; assay type: cell-based; settings: MRC5, 72 h
In short: (§1)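 Cells treated at increasing concentrations, with viability read 72 hours post-treatment by alamar blue assay. Data are mean ± S.E.M. from 3 independent experiments.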

[2] = Drug uptake in human DaOY cells assessed as secondary lifetime at 0.25 uM measured after 3 hrs by fluorescence live imaging microscopy analysis; assay type: ADME, cell-based
[3] = Cytotoxicity against human NHA cells assessed as reduction in cell viability incubated for 72 hrs by AlamarBlue cell viability assay; assay type: cell-based; in short: as §1
[4] = Stability in human serum at 250 uM incubated for up to 4 hrs MALDI-TOF analysis; assay type: ADME, cell-free
[5] = Selectivity index, ratio of IC50 for human NHA cells to IC50 for human DaOY cells incubated for 72 hrs by AlamarBlue cell viability assay
[6] = Drug uptake in human DaOY cells assessed as primary life time at 0.25 uM measured after 3 hrs by fluorescence live imaging microscopy analysis; assay type: ADME, cell-based
[7] = Drug uptake in human DaOY cells assessed as drug internalization at 0.25 uM pretreated with actin polymerization inhibitor/macropinocytosis inhibitor, cytochalasin D 1 hr prior to compound addition and measured after 3 hrs by flow cytometry; assay type: ADME, cell-based
In short: (§2)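 To probe endocytic routes, cells were first pre-treated with non-toxic concentrations of one of four inhibitors before compound exposure. The inhibitors were genistein (caveolae), cytochalasin D (actin/macropinocytosis), amiloride hydrochloride (caveolae/macropinocytosis) and chlorpromazine hydrochloride (clathrin).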

[8] = Stability in human serum incubated for up to 4 hrs by LC-MS/MS analysis; assay type: ADME, cell-free
[9] = Selectivity index, ratio of IC50 for human MRC5 cells to IC50 for human DaOY cells incubated for 72 hrs by AlamarBlue cell viability assay
[10] = Ratio of IC50 of compound to IC50 of doxorubicin for cytotoxicity against human MRC5 cells assessed as reduction in cell viability incubated for 72 hrs by AlamarBlue cell viability assay; assay type: cell-based; settings: read-out: Ratio IC50
[11] = Drug uptake in human DaOY cells assessed as drug internalization at 0.25 uM measured after 15 to 60 mins by confocal microscopy; assay type: ADME, cell-based
[12] = Stability in mouse serum at 250 uM incubated for up to 4 hrs MALDI-TOF analysis; assay type: ADME, cell-free
[13] = Stability in mouse serum incubated for up to 4 hrs by LC-MS/MS analysis; assay type: ADME, cell-free
[14] = Ratio of IC50 of compound to IC50 of doxorubicin for cytotoxicity against human NHA cells assessed as reduction in cell viability incubated for 72 hrs by AlamarBlue cell viability assay; assay type: cell-based; settings: read-out: Ratio IC50
[15] = Drug uptake in human DaOY cells assessed as drug localization by measuring punctuate pattern of expression throughout cell cytoplasm, perinuclear and nuclear region at 0.25 uM measured after 15 to 30 mins by confocal microscopy; assay type: ADME, cell-based
[16] = Drug uptake in human DaOY cells assessed as drug internalization at 0.25 uM measured after 3 hrs by flow cytometry; assay type: ADME, cell-based
[17] = system: Daoy; experiment: Cytotoxicity against human DaOY cells assessed as reduction in cell viability incubated for 72 hrs by AlamarBlue cell viability assay; assay type: functional, cell-based; in short: as §1
[18] = Drug uptake in human DaOY cells assessed as drug localization in nucleus at 0.25 uM pretreated with actin polymerization inhibitor/macropinocytosis inhibitor, cytochalasin D 1 hr prior to compound addition and measured after 3 hrs by fluorescence live imaging microscopy analysis; assay type: ADME, cell-based
[19] = Drug uptake in human DaOY cells assessed as drug localization in nucleus at 0.25 uM measured after 3 hrs by […]; assay type: ADME, cell-based
[20] = Drug uptake in human DaOY cells assessed as drug internalization at 0.25 uM pretreated with caveloae/macropinocytosis inhibitor, amiloride hydrochloride 1 hr prior to compound addition and measured after 3 hrs by flow cytometry; assay type: ADME, cell-based; in short: as §2
[21] = Drug uptake in human DaOY cells assessed as drug localization in cytoplasm at 0.25 uM pretreated with actin polymerization inhibitor/macropinocytosis inhibitor, cytochalasin D 1 hr prior to compound addition and measured after 3 hrs by fluorescence live imaging microscopy analysis; assay type: ADME, cell-based
[22] = Drug uptake in human DaOY cells assessed as drug internalization at 0.25 uM pretreated with clathrin-mediated endocytosis inhibitor, chlorpromazine hydrochloride 1 hr prior to compound addition and measured after 3 hrs by flow cytometry; assay type: ADME, cell-based; in short: as §2
[23] = Drug uptake in human DaOY cells assessed as drug localization in perinuclear and nuclear regions of cell at 0.25 uM measured after 15 to 30 mins by confocal microscopy; assay type: ADME, cell-based
[24] = Drug uptake in human DaOY cells assessed as drug internalization at 0.25 uM pretreated with caveloae-uptake inhibitor, genistein 1 hr prior to compound addition and measured after 3 hrs by flow cytometry; assay type: ADME, cell-based; in short: as §2
[25] = Cytotoxicity against human NHA cells assessed as reduction in cell viability incubated for 72 hrs; assay type: cell-based; in short: as §1
[26] = Drug uptake in human DaOY cells assessed as drug internalization at 0.25 to 100 uM incubated for 24 hrs using C-terminal FITC labeled compound by confocal microscopy; assay type: ADME, cell-based
In short: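 Medulloblastoma cells exposed 24 h to fluorescently labelled peptide at 0.25 μM, 25 μM and 100 μM, then imaged by confocal microscopy. Cell membrane stained red, nucleus blue, peptide green. Untreated cells served as control.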

[27] = system: Daoy; experiment: Binding affinity to human DaOY cell surface measured after 15 mins incubation using C-terminal FITC labeled compound by Live cell confocal microscopy; assay type: cell-based
[28] = Drug uptake in human DaOY cells assessed as drug internalization at 0.1 to 1000 uM incubated for 24 hrs using C-terminal FITC-labeled compound by flow cytometry; assay type: ADME, cell-based
In short: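 FITC-labelled peptide at differing concentrations for 24 h, then cell-associated green fluorescence intensity measured by flow cytometry. Cells given non-fluorescent peptide served as control; n = 3 independent experiments.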

[29] = Solubility of the compound in water using C-terminal FITC-labeled compound; assay type: physicochemical; settings: buffer
[30] = Stability of the compound in water using C-terminal FITC-labeled compound; assay type: physicochemical; settings: buffer
[31] = system: Daoy; experiment: Cytotoxicity against human DaOY cells assessed as reduction in cell viability incubated for 72 hrs; assay type: cell-based; in short: as §1
[32] = system: MRC5; experiment: Cytotoxicity against human MRC5 cells assessed as reduction in cell viability incubated for 72 hrs; assay type: cell-based; settings: mrc5, 72 h; in short: as §1

- Time [2]: 1.3 nanoseconds
- Stability [4]: Stable
- Time [6]: 4.3 nanoseconds
- Drug uptake [7]: Not Active
- Stability [8]: Stable
- Drug uptake [11]: Active
- Stability [12]: Stable
- Stability [13]: Stable
- Drug uptake [15]: Active
- Drug uptake [16]: Active
Compound: COc1cccc2c1C(=O)c1c(O)c3c(c(O)c1C2=O)C[C@@](O)(C(=O)COC(=O)CCCC(=O)N[C@@H](Cc1ccccc1)C(=O)N[C@@H](CO)C(=O)N[C@@H](CCCNC(=N)N)C(=O)N1CCC[C@H]1C(=O)N[C@@H](C)C(=O)N[C@@H](Cc1ccccc1)C(=O)N[C@@H](CC(C)C)C(=O)O)C[C@@H]3O[C@H]1C[C@H](N)[C@H](O)[C@H](C)O1 ({Glutaryl(5-(14-O-Dox))}-FSRPAFL-OH)
- IC50 [1]: 10800 nM
- IC50 [3]: 842 nM
- Ratio IC50 [5]: 33.7
- Ratio IC50 [9]: 430.2
- selectivity ratio at 72 h [10]: > 72
- selectivity ratio at 72 h [14]: > 7.4
- IC50 [17]: 25 nM

Compound: COc1cccc2c1C(=O)c1c(O)c3c(c(O)c1C2=O)C[C@@](O)(C(=O)COC(=O)CCCC(=O)N[C@H](C(=O)NCC(=O)NCC(=O)N[C@@H](CC(C)C)C(=O)N[C@@H](CO)C(=O)N[C@@H](Cc1c[nH]cn1)C(=O)N[C@@H](CCCNC(=N)N)C(=O)O)C(C)C)C[C@@H]3O[C@H]1C[C@H](N)[C@H](O)[C@H](C)O1 ({Glutaryl(5-(14-O-Dox))}-VGGLSHR-OH)
- IC50 [17]: 130 nM

- Time [2]: 1.3 nanoseconds
- Time [6]: 4.3 nanoseconds
- Drug uptake [7]: Active
- Drug uptake [11]: Active
- Drug uptake [18]: Active
- Drug uptake [19]: Active
- Drug uptake [20]: Active
- Drug uptake [21]: Active
- Drug uptake [22]: Active
- Drug uptake [23]: Active
- Drug uptake [24]: Active
Compound: COc1cccc2c1C(=O)c1c(O)c3c(c(O)c1C2=O)C[C@@](O)(C(=O)CO)C[C@@H]3O[C@H]1C[C@H](N)[C@H](O)[C@H](C)O1 [DOXORUBICIN]
- IC50 [1]: 148 nM
- IC50 [3]: 113 nM
- Ratio IC50 [5]: 12.8
- Ratio IC50 [9]: 16.8
- IC50 [17]: 8.8 nM

- Drug uptake [26]: Active
- Drug uptake [28]: Active
- solubility [29]: Soluble
- Stability [30]: Stable
Compound: H-FSRPAFL-OH
- Activity [25]: Non-Toxic
- Activity [27]: Active
- Activity [31]: Non-Toxic
- Activity [32]: Non-Toxic
